TRPC4 act: opens the mouse TRPC4 cation channel. Q9QUQ5. HEK293 TRPC4beta/mu-opioid, Fluo4 calcium fluorescence; hits give high values. B-score at 10 µM. 0.49% of 310,000 active. AID 2237;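 active = B-score above 5 SD of library B-scores, and initial fluorescence ratio not above library mean plus 5 SD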;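 note: positive B-score marks a calcium rise read as TRPC4 activation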
Target sequence (Q9QUQ5 whole entry, looked up): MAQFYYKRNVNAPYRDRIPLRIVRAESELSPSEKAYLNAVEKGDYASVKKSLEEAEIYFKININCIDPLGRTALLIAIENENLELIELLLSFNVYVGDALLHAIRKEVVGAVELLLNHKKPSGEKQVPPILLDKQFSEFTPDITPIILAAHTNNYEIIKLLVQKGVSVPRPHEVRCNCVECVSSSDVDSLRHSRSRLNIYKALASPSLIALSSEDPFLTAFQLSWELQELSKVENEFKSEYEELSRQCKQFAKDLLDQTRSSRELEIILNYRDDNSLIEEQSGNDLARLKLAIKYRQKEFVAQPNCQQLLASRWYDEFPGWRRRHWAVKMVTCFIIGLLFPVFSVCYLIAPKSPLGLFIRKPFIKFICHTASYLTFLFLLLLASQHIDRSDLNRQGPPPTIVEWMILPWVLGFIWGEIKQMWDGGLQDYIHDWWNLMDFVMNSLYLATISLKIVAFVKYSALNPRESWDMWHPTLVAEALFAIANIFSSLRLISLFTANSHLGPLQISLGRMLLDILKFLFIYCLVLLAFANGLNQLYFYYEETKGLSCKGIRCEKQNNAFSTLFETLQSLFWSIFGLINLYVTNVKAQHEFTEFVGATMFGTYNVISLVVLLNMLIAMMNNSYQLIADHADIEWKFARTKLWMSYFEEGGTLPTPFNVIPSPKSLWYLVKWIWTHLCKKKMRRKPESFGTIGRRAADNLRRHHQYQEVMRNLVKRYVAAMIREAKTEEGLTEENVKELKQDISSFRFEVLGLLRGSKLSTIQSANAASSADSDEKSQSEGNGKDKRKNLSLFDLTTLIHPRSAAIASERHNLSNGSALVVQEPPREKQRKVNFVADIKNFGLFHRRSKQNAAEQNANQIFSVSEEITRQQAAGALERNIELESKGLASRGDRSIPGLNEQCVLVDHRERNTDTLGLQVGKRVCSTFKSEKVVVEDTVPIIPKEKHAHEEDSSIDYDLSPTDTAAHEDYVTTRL
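system = HEK293 cells stably co-expressing mouse TRPC4beta and mu-opioid receptor | schedule = Fluo4 dye loading 45 min at room temperature, 110 s recording | measure = B-scored integrated calcium fluorescence ratio | signal = Fluo4 calcium-sensitive dye fluorescence, kinetic, 1 Hz baseline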
DNA FID counter: fluorescent intercalator displacement, NS3 helicase counter-screen | DNA fluorescent intercalator displacement, fluorescence | inhibition, % at 7.9 µM | 0.17% of 290,000 active; in the data active = inhibition above about 37%;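 note: higher means more ethidium bromide displaced from hairpin DNA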
TRPC6 activator: mouse TRPC6 channel activation; Q61143; HEK293-TRPC6 membrane potential dye fluorescence; hits give high values; B-score at 10 µM; 0.13% of 310,000 active;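 active = B-score of the integrated fluorescence ratio above library mean plus 3 SD, and starting fluorescence ratio within library mean plus 5 SD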;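 note: higher score means more depolarization so channel activation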
TRPC4 inh: blocks the mouse TRPC4 cation channel; Q9QUQ5; HEK293 TRPC4beta/mu-opioid, DAMGO-evoked Fluo4 calcium flux; hits give low values; B-score at 10 µM; 0.39% of 300,000 active; AID 2247;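 active = B-score over 3 SD under the library average, no early fluorescence shift, positive overall ratio signal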
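Test system – stable TRPC4beta/mu-opioid receptor HEK293 cells · Probe or stimulus – DAMGO, a submaximal dose followed by a maximal one · Dosing – one concentration per compound · Signal – Fluo4 calcium fluorescence by kinetic imaging, 5 s 1 Hz baseline · Evaluation – per-well B score of integrated baseline-normalized Fluo4 ratio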
TRPC6 inh: inhibitors of mouse TRPC6 channel. Q61143. HEK293-TRPC6, membrane potential dye, ACh-evoked depolarization; hits give low values. B-score at 10 µM. 1.1% of 310,000 active;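 active = B-score under library mean minus 3 SD, initial fluorescence not abnormally high, positive integrated signal ratio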;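 note: B-score derived from integrated fluorescence ratio over the kinetic read; more negative B-score means stronger inhibition of depolarization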
TRPC4 PAM: allosterically enhances the mouse TRPC4 cation channel; Q9QUQ5; HEK293 TRPC4beta/mu-opioid, DAMGO EC20, Fluo-4 Ca2+ flux; hits give high values; B-score at 10 µM; 0.42% of 310,000 active;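 active = B-score of calcium response area above 5 SD of library B-scores, with initial fluorescence ratio within 5 SD of library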
TRPC4 sel inh 2: second selectivity test of TRPC6 inhibitors: effect on mouse TRPC4; shares compounds with TRPC6 inh; HEK293 TRPC4/MOR, membrane potential dye fluorescence; channel activated by saturating DAMGO dose; inhibition, % at 10 µM; 42% of 920 active; AID 2776;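 active = compounds whose fluorescence signal differed from control wells by over 3 SD, either direction, in both duplicate plates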
TRPC4 spec: selectivity of TRPC6 inhibitors: effect on mouse TRPC4. 61% of 920 active. activity change, negative = inhibition, % at 10 µM. HEK293 TRPC4/mu-opioid, membrane potential fluorescence. AID 2777. shares compounds with TRPC6 inh;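 active = rise or fall in signal beyond 3 SD of buffer-only wells in both replicate plates, either sign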;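 note: integrated kinetic ratio of fluorescence range over baseline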
HEK293 MPD ctr 2-1: parental HEK293 nonspecific activity of TRPC6 inhibitors, second screen; 31% of 920 active; signal change vs control, % at 10 µM; parental HEK293 membrane potential dye fluorescence; maximal acetylcholine challenge after compound addition; shares compounds with TRPC6 inh;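 active = membrane potential signal moving either way by over 3 SD of the maximum-effect control, in both duplicate plates, meaning non-specific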
HEK293 MPD ctr-1: counter-screen for TRPC6 inhibitors: effect in parental HEK293 cells. membrane potential signal change, % at 10 µM. parental HEK293 membrane potential dye fluorescence. shares compounds with TRPC6 inh. 60% of 920 active. AID 2780;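 active = membrane potential signal shifting up or down by more than 3 SD of buffer-only wells, on both duplicate plates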
HEK293 MPD ctr-2: counter-screen for TRPC6 modulators: effect in parental HEK293 cells; AID 488924; shares compounds with TRPC6 inh; membrane potential dye fluorescence; 51% of 2,400 active; membrane potential signal change, % at 10 µM;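 active = membrane potential signal moves up or down beyond 5 SD from buffer-only wells, on both duplicate plates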
HEK293 MPD ctr 2-2: second check of TRPC6 modulator effects in parental HEK293 cells; shares compounds with TRPC6 inh; membrane potential dye fluorescence; after compound, maximal acetylcholine stimulation; inhibition, % at 10 µM; 14% of 2,400 active; AID 488926;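 active = membrane potential signal drops by more than 5 SD from the mean control signal, in both duplicate plates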
TRPC4 ctr mod: tests whether TRPC6 modulators also affect mouse TRPC4; shares compounds with TRPC6 inh; HEK293 TRPC4/mu-opioid, membrane potential fluorescence; percent change from control (negative = decrease, positive = increase), % at 10 µM; 69% of 2,400 active; AID 488927;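 active = membrane potential signal moved up or down beyond 5 SD of buffer control wells, in both duplicate plates, actives on both sides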
TRPC4 ctr inh 2: second check of whether TRPC6 modulators also affect mouse TRPC4; shares compounds with TRPC6 inh; inhibition, % at 10 µM; 55% of 2,400 active; HEK293 TRPC4/mu-opioid, membrane potential dye fluorescence; stimulated with maximal-effect DAMGO;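 active = drop in membrane potential signal beyond 5 SD of the control wells in both duplicate plates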;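 note: TRPC4 counter screen for TRPC6 hits run under conditions tuned for TRPC6 not TRPC4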
TRPC6 block conf: confirmation of mouse TRPC6 inhibitors; HEK293-TRPC6, membrane potential dye, ACh-evoked depolarization; inhibition, % at 10 µM; shares compounds with TRPC6 inh; 43% of 3,300 active;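 active = fluorescence ratio falls more than 5 SD below the full-stimulation control mean, in both duplicate runs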;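 note: integrated fluorescence ratio of peak minus minimum over baseline after agonist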
TRPC6 act conf: confirmation of mouse TRPC6 activators | shares compounds with TRPC6 inh | HEK293-TRPC6 membrane potential dye fluorescence, FDSS | activation, % at 10 µM | 11% of 2,800 active | AID 488961;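 active = ratio signal rise beyond 5 SD above unstimulated control wells' mean, seen in both duplicate runs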
Large screens that a line does not name were inactive (follow-up assays come after a bar, where shown). Most compounds without a hit are left out; they make up all but 2.3% or so of the library.

CN1CCN(S(=O)(=O)c2ccc(Cl)c3ccccc23)CC1	none
Cc1cccc(Nc2c(-c3ccc(O)cc3)nc3ncccn23)c1	TRPC6 inh -5.15 | HEK293 MPD ctr-2 -55.0% | HEK293 MPD ctr 2-2 inactive | TRPC4 ctr mod -13.0% | TRPC4 ctr inh 2 56.5% | TRPC6 block conf inactive | TRPC6 act conf inactive
CS(=O)(=O)c1ccc2nc(NC(=O)c3ccc(Cn4cc(Br)cn4)o3)sc2c1	none
O=C(COC(=O)c1ccc(Cl)c(S(=O)(=O)N2CCOCC2)c1)NCc1ccco1	none (no result: DNA FID counter)
O=C1CC2(CCN(C(=O)c3c(F)cccc3F)CC2)Oc2ccccc21	none (no result: DNA FID counter)
Cn1ccnc1C1CCCCN1Cc1nc(-c2ccc3c(c2)OCO3)no1 (configuration not stated)	TRPC6 inh -5.3 | HEK293 MPD ctr-2 184% | HEK293 MPD ctr 2-2 62% | TRPC4 ctr mod 44% | TRPC4 ctr inh 2 40% | TRPC6 block conf 48%
CCCn1c2ccccc2c2cnn(CC(=O)NCCCN3CCN(c4ccccc4)CC3)c(=O)c21	TRPC6 inh -5.3 | HEK293 MPD ctr-2 134% | HEK293 MPD ctr 2-2 inactive | TRPC4 ctr mod 8.0% | TRPC4 ctr inh 2 74% | TRPC6 block conf inactive
CCOC(=O)c1ccc(NC(=O)Oc2cc(C)c(Cl)cc2C(C)C)cc1	TRPC6 inh -9.9 | HEK293 MPD ctr-2 126% | HEK293 MPD ctr 2-2 inactive | TRPC4 ctr mod 13% | TRPC4 ctr inh 2 31% | TRPC6 block conf inactive | TRPC6 act conf inactive
Cc1oc(-c2ccc(Cl)cc2)nc1CN1CCC(C(=O)N2CCc3ccccc3C2)CC1	TRPC6 activator 14, TRPC4 PAM 15 | HEK293 MPD ctr-2 202% | HEK293 MPD ctr 2-2 inactive | TRPC4 ctr mod 32% | TRPC4 ctr inh 2 62% | TRPC6 block conf inactive | TRPC6 act conf 80%
O=C(NCCc1ccccc1)C1CCC(=O)N(Cc2cccc(C(F)(F)F)c2)C1 (configuration not stated)	none
Cc1cc(C)c2nc(C)cc(Nc3ccc(C(=O)N4CCOCC4)cc3)c2c1	TRPC6 inh -6.9 | TRPC4 sel inh 2 inactive | TRPC4 spec -16% | HEK293 MPD ctr 2-1 inactive | HEK293 MPD ctr-1 -272% | TRPC6 block conf 70% | TRPC6 act conf inactive
c1cc2c(cc1OCCNC1CCCC1)CCC2	none
CCCc1cc(=O)oc2cc(C)cc(OCC(=O)Nc3ccc(CN4CCOCC4)cc3)c12	none
COc1cccc(C2SCC(=O)N2c2ccc(C)cc2)c1OC (configuration not stated)	TRPC6 inh -5.6 | HEK293 MPD ctr-2 inactive | HEK293 MPD ctr 2-2 inactive | TRPC4 ctr mod 8.0% | TRPC4 ctr inh 2 inactive | TRPC6 block conf 66% | TRPC6 act conf inactive
Cc1ccc(S(=O)(=O)Nc2ccccc2N2CCOCC2)cc1	none
Cc1cccc(NCC(=O)N/N=C\c2c[nH]c3ccccc23)c1	TRPC6 inh -5.77 | HEK293 MPD ctr-2 -63.0% | HEK293 MPD ctr 2-2 inactive | TRPC4 ctr mod -20.0% | TRPC4 ctr inh 2 39.5% | TRPC6 block conf 38.5% | TRPC6 act conf inactive
CCOc1ccc(/C=C(\C#N)C(=O)c2c(C)[nH]c3ccccc23)cc1OC	none
CCC(C)(C)c1ccc(OCCCC[n+]2ccc(C)cc2)c(C(C)(C)CC)c1	DNA FID counter 45.7, TRPC6 inh -6.15 | HEK293 MPD ctr-2 inactive | HEK293 MPD ctr 2-2 inactive | TRPC4 ctr mod -13.5% | TRPC4 ctr inh 2 inactive | TRPC6 block conf inactive | TRPC6 act conf inactive
COC(=O)C1CCN(C2=C(NS(=O)(=O)c3ccc(Cl)cc3)C(=O)c3ccccc3C2=O)CC1	TRPC6 inh -6.86 | TRPC4 sel inh 2 80.0% | TRPC4 spec -17.9% | HEK293 MPD ctr 2-1 inactive | HEK293 MPD ctr-1 -249.5% | TRPC6 block conf inactive | TRPC6 act conf inactive
CCOc1ccc(OCc2ccc(C(=O)OCc3ccccn3)o2)cc1	TRPC6 inh -6.04 | HEK293 MPD ctr-2 inactive | HEK293 MPD ctr 2-2 inactive | TRPC4 ctr mod 11.0% | TRPC4 ctr inh 2 inactive | TRPC6 block conf inactive | TRPC6 act conf inactive
Cc1cc(NC(=O)NC(=O)c2ccccc2F)no1	none
O=C(NN1C(=O)C2C3C=CC(C3)C2C1=O)c1ccccc1 (configuration not stated)	none
CCOc1ccc(NC(=O)c2c(NC(=O)CN3CCN(C)CC3)sc3c2CCC3)cc1	TRPC6 inh -8.4 | TRPC4 sel inh 2 46% | TRPC4 spec -26% | HEK293 MPD ctr 2-1 inactive | HEK293 MPD ctr-1 -409% | TRPC6 block conf 75% | TRPC6 act conf inactive
Nc1ccc(-c2nnnn2-c2ccc(N)cc2)cc1	none
CCN(CC)CCNC(=O)c1ccc(NC(=O)c2ccc(Cl)c(S(=O)(=O)N3CCCCCC3)c2)cc1	TRPC6 inh -6 | HEK293 MPD ctr-2 113% | HEK293 MPD ctr 2-2 76% | TRPC4 ctr mod 12% | TRPC4 ctr inh 2 inactive | TRPC6 block conf 42%
COc1ccc(CCn2c(SCCN3CCCCC3)nc3ccccc3c2=O)cc1OC	TRPC6 inh -9.23 | TRPC4 sel inh 2 36.5% | TRPC4 spec -12.6% | HEK293 MPD ctr 2-1 inactive | HEK293 MPD ctr-1 -153.0% | TRPC6 block conf 59.1% | TRPC6 act conf inactive

Screens as filed in PubChem.
